Assay outcomes deposited in PubChem by several laboratories.
ARNT TACC3 PPI: disruptors of ARNT/TACC3 protein interaction, primary screen, biochemical, AlphaScreen, single concentration | Transforming acidic coiled-coil-containing protein 3 (Homo sapiens), Q9Y6A5 | AlphaScreen His-ARNT PAS-B/GST-TACC3 binding, luminescence; TACC3 fragment carries E629A point mutation | inhibition, % at 9.99 µM | 0.66% of 390,000 active | AID 623870, 2012;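 active = mean inhibition of replicates at least 50% and at least half of replicates each reaching 50%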;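 also: 0% = complete ARNT plus TACC3 wells and 100% = ARNT alone without TACC3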
CAL PDZ FP-1: CAL PDZ peptide-binding inhibitors, primary screen, biochemical, fluorescence polarization, Cer-tagged CAL PDZ, HTS; purified CAL PDZ, TMR-peptide fluorescence polarization, 1 h; inhibition, % at 20 µM; 0.02% of 330,000 active; AID 504414, 2011;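 active = highest replicate inhibition of at least 40%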;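 also: plate controls were DMSO neutral control wells for no effect and unlabeled competitor peptide control wells for full effect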
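material = purified tagged CAL PDZ domain construct (CerCALP) | compound dosing = 20 µM, one dose | times = 1 h at RT | measured by = fluorescence polarization from S- and P-plane intensities, G-factor corrected | read-out = inhibition from polarization loss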
GRK2 aptamer HTS: compounds blocking aptamer binding on GRK2 – biochemical, human GRK2, bead flow cytometry, HTS, primary screen; FAM-aptamer displacement from GRK2; inhibition of aptamer binding, % at 10 µM; 0.59% of 330,000 active; AID 488847, 2010;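 active = inhibition of aptamer binding above 40%, roughly 3 SD of noise, on plates passing a quality check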;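 also: median bead fluorescence of bound FAM aptamer so fluorescent compounds give negative values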
Target sequence (P25098 whole entry, looked up): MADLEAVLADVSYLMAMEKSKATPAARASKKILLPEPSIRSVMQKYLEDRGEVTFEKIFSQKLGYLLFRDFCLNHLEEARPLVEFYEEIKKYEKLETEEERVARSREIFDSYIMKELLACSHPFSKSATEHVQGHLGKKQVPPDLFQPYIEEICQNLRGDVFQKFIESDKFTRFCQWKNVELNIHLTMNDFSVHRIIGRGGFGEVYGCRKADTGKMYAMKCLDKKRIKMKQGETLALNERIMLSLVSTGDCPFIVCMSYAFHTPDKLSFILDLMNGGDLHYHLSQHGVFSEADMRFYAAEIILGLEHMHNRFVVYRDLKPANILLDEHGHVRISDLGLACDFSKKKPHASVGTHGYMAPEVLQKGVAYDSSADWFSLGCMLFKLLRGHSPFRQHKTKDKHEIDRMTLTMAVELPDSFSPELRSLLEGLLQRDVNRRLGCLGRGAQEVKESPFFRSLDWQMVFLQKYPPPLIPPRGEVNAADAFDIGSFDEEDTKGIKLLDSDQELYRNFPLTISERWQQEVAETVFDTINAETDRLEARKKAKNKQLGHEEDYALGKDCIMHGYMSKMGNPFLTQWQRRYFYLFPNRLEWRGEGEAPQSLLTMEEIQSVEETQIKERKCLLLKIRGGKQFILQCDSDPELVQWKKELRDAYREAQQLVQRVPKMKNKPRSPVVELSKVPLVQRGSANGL
Tn7 DDE FP: inhibitors of Tn7 peptide binding to fibrin DD(E), primary screen, biochemical, fluorescence polarization, human fibrin, Tn7 probe; AID 720508, 2013; 0.13% of 370,000 active; Fibrinogen beta chain (Homo sapiens), P02675; inhibition, % at 8.3 µM; FP displacement of FITC-Tn7 peptide from fibrin DD(E); 0% = median of compound wells per plate;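 active = inhibition above the mean of compounds falling within the control limits plus 3 SD of them, cut at about 14% in these data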;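 also: 0% = plate median of compound wells and 100% = 10 µM Aha-Tn7 peptide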
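system = human fibrin DD(E) protein | quantity = DD(E) 2 µM final | medium = Tris/NaCl/CaCl2 buffer, pH 7.8 | also added = labelled Tn7 tracer, 0.1 µM | compound dosing = single point at 8.3 µM | timing = compound with protein 10 min, then 3 h after probe, room temperature | signal = FP measurement | benchmarks = Aha-Tn7 high control | repeats = one replicate per compound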
DDE Tn6 FP inh: inhibitors of Tn6 peptide binding to fibrin DD(E), primary screen, biochemical, fluorescence polarization, human fibrin, Tn6 probe. Fibrinogen beta chain (Homo sapiens), P02675. Fibrin DD(E) TRITC-Tn6 fluorescence polarization displacement. inhibition, % at 8.3 µM. 0.21% of 370,000 active. AID 720509, 2013;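 active = inhibition above a per-campaign cutoff: mean of compounds within control limits plus 3 SD, cut at about 15% in these data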;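 also: 0% = median of all compound wells on the plate and 100% = blocking peptide control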
CAL PDZ FP-2: untagged CAL PDZ binding inhibitors, primary screen, biochemical, fluorescence polarization, HTS | inhibition, % at 24.9 µM | Golgi-associated PDZ and coiled-coil motif-containing protein (Homo sapiens), Q9HD26 | purified CAL PDZ, TMR-peptide fluorescence polarization, 1 h | 0.92% of 300,000 active;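 active = mean inhibition of at least 30% with at least half of replicates also reaching 30%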;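 also: 0% = DMSO neutral control and 100% = excess unlabeled competitor peptide PRC23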
GRK2 CP1: GRK2 aptamer-displacing inhibitors, retest, confirmation, biochemical, cherry pick 1, bead flow cytometry; shares compounds with GRK2 aptamer HTS; bead-bound GRK2, FAM-aptamer displacement; aptamer displacement, % at 10 µM; 4% of 2,000 active; AID 504451, 2011;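 active = aptamer displacement above 40%, near three times the noise of non-fluorescent compounds, on plates passing quality checks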;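 also: negative values mostly reflect intrinsic compound fluorescence rather than true enhancement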
FAM quench CP1: counter-screen for GRK2 aptamer inhibitors: fluorescent aptamer quenchers | fluorescence response (% of DMSO), % at 10 µM | 2,000 tested, under 10 active | shares compounds with GRK2 aptamer HTS | Carboxyfluorescein RNA aptamer on beads, flow cytometry quenching; stronger effect = lower value;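 active = compounds that quench the bead-bound fluorescent RNA probe, cutting fluorescence to under half of the solvent control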;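 also: counterscreen run without GRK2 so only probe quenching by compound is measured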
GRK2 CP2: GRK2 aptamer-displacing inhibitors, hit retest, confirmation, biochemical, cherry pick 2, bead flow cytometry | inhibition of aptamer binding, % at 10 µM | AID 504782, 2011 | bead-bound GRK2, FAM-aptamer displacement | 360 tested, under 10 active | shares compounds with GRK2 aptamer HTS;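 active = inhibition of aptamer binding above 40%, about triple the noise seen with nonglowing compounds, on plates passing quality control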;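 also: negative values mostly come from compounds that fluoresce themselves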
FAM quench CP2: quenches fluorescent RNA aptamer, GRK2 hit artifact. shares compounds with GRK2 aptamer HTS. carboxyfluorescein RNA aptamer beads, flow cytometry quenching; stronger effect = lower value. fluorescence response vs DMSO, % at 10 µM. 360 tested, under 10 active. AID 588494;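 active = response vs DMSO under 50%, meaning signal dropped by over half, treated as fluorescence quencher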;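 also: labelled aptamer on streptavidin beads without GRK2 as a quench counter-screen; 100% = bead fluorescence of DMSO wells and lower means quenching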
* marks the source's active call; other numbers are inactive results. A selection: hits, their analogues and other compounds. The true share with any hit is near 1.8%.

How did COc1cc2cc(CCOC(=O)N3CCCCC3)oc(=O)c2cc1OC do in these assays?
ARNT TACC3 PPI: 4; CAL PDZ FP-1: -1; GRK2 aptamer HTS: 42*; Tn7 DDE FP: -3; DDE Tn6 FP inh: -1; CAL PDZ FP-2: -2; GRK2 CP1: -2; FAM quench CP1: 98

Results for O=C(Nc1cccc(Cl)c1)N[C@H]1CC[C@@H](CCNC(=O)C2CCC2)O[C@H]1CO ?
ARNT TACC3 PPI: -17

How did COc1ccc(S(=O)(=O)NCC2CCCN(C(=O)CC3CCCC3)C2)cc1 (stereo not drawn) do in these assays?
ARNT TACC3 PPI: -2; CAL PDZ FP-1: -2; GRK2 aptamer HTS: 0; Tn7 DDE FP: 8; DDE Tn6 FP inh: 0; CAL PDZ FP-2: -2

How did O=C1CC(N2CCN(c3ccc(Cl)cc3)CC2)C(=O)N1c1ccccc1 (stereo not drawn) do in these assays?
ARNT TACC3 PPI: 0; CAL PDZ FP-1: 1; GRK2 aptamer HTS: 1; Tn7 DDE FP: 10; DDE Tn6 FP inh: -11; CAL PDZ FP-2: 0

Results for Cc1ccc(C)c(NC(=S)NC(=O)c2cncc(Br)c2)c1 ?
GRK2 aptamer HTS: 79*; Tn7 DDE FP: -7; DDE Tn6 FP inh: 1; GRK2 CP1: -2; FAM quench CP1: 96

Results for Cc1c(C(=O)N2CCOCC2)c(S(=O)(=O)Nc2cccc(F)c2)c(C)n1C ?
ARNT TACC3 PPI: 1; CAL PDZ FP-1: 0; GRK2 aptamer HTS: 3; Tn7 DDE FP: 5; DDE Tn6 FP inh: -1; CAL PDZ FP-2: -3

What do the screens show for `CCS(=O)(=O)Nc1ccc2c(c1)C(=O)N(C)C[C@H](OC)[C@H](C)CN(C)[C@H](C)CO2`?
ARNT TACC3 PPI: 0

How did COc1ccc(OC)c(N(C(=O)c2snc(C(N)=O)c2N)C(C(=O)NCC2CCCO2)c2ccc3ncccc3c2)c1 (stereo not drawn) do in these assays?
CAL PDZ FP-1: -3; GRK2 aptamer HTS: 50*; Tn7 DDE FP: -2; DDE Tn6 FP inh: -2; CAL PDZ FP-2: 1; GRK2 CP1: 7; FAM quench CP1: 102

How did COc1ccc(CN(C)C(=O)c2ccc(NC(=O)CC3SC(N4CCCC4)=NC3=O)cc2)c(OC)c1 (stereo not drawn) do in these assays?
ARNT TACC3 PPI: -6; CAL PDZ FP-1: -2; GRK2 aptamer HTS: 54*; Tn7 DDE FP: 5; DDE Tn6 FP inh: 9; CAL PDZ FP-2: -5; GRK2 CP1: 0; FAM quench CP1: 96

How did O=C(C1CCCC1)N1CCN(S(=O)(=O)c2cccc(Cl)c2Cl)CC1 do in these assays?
ARNT TACC3 PPI: -5; GRK2 aptamer HTS: 68*; Tn7 DDE FP: 5; DDE Tn6 FP inh: -1; CAL PDZ FP-2: 0; GRK2 CP1: 1; FAM quench CP1: 98
